Source: PubChem
This is a sample that favours compounds with a hit; in the whole collection about 2.6% have one here.
RAM inhibit – inhibitors of the yeast RAM network; S. cerevisiae dse1pr::URA3 reporter, 5-FOA growth OD615, 2 d; analog-sensitive cbk1-as2 kinase mutant strain; inhibition, % at 50 µM; 190,000 compounds, 1.8% hits; AID 868;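 active = inhibition above a set limit, 3 SD over mean compound inhibition, cut at about 8.4% in these data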;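 also: 0% = DMSO-only wells with no growth and 100% = 10 µM 1-NA-PP1 full growth; inhibition rescues growth on 5-FOA so higher OD means more RAM inhibition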
Yeast growth inh – reduces growth of yeast BB579 in restrictive medium; S. cerevisiae BB579 growth, OD615, 48 h; inhibition, % at 10 µM; 140,000 compounds, 0.51% hits; AID 804;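 active = inhibition above a set limit, 3 SD over the mean compound inhibition, cut at about 44% in these data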
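Assay system: S. cerevisiae DeaD strain BB579 yeast. Medium: CSMM-D restrictive synthetic medium containing dextrose (glucose). Times: 4 h cell preincubation, 48 h compound exposure, 30 °C humidified. Signal: OD615 turbidity measurement. Benchmarks: positive control amphotericin B 10 µg/mL.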
Yeast life ext – extends the lifespan of yeast; inhibition of the nicotinamide effect, % at 10 µM; 130,000 compounds, 0.68% hits; S. cerevisiae growth with nicotinamide, OD615; deaD strain in restrictive glucose medium;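 active = inhibition above a set limit, placed 3 SD over the median of all compounds, cut at about 26% in these data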;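 also: 0% = nicotinamide-treated wells and 100% = cells grown without nicotinamide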
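assay system = DeaD-strain S. cerevisiae | measured by = absorbance at 615 nm | probe or stimulus = nicotinamide 1.5 mM | buffer or medium = CSMM-D glucose medium, restrictive | times = 48 h at 30 °C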
The depositor's hits bear a star; · = no result shown.

SMILES	RAM inhibit	Yeast growth inh	Yeast life ext
O=C(c1ccccc1)c1c[nH]c(C(=O)C(Cl)(Cl)Cl)c1	1	·	·
CCCCNc1cc(C)nc(NCc2ccccc2)n1	0	-24	-6
Cc1ccccc1NC(=O)c1ccc(N/N=C/c2ccccc2O)c([N+](=O)[O-])c1	8.7*	-37	-2
O=C(C(Cc1ccccc1)n1cccc1)N1CCN(c2cccc(Cl)c2)CC1 (stereo not drawn)	8.7*	-5	2
CCCSc1nc(N2CCCC2)c2c(c1C#N)CC(C)(C)OC2	8.5*	-27	-16
C=CCn1c(=O)[nH]c2cc(C(=O)N3CCN(c4ccc(C(C)=O)cc4)CC3)ccc2c1=O	3	-46	55*
CCOc1ccc(S(=O)(=O)n2cc(F)c(=O)[nH]c2=O)cc1	2	·	·
O=C(c1ccccc1)c1nn(-c2ccccc2)c(=O)cc1C(F)(F)F	-2	-26	45
O=c1c(Cl)c(Cl)cnn1-c1ccccc1	3	16	40*
Cc1ccc(Sc2ncccc2COC(=O)Nc2c(C)cccc2C)cc1	2	-55	-16
Cc1cc2ccccc2n1CCNC(=O)C(C)C	0	-10	-3
O=C(NNc1c(F)c(F)cc(F)c1F)c1cc2ccccc2oc1=O	3	·	·
CCc1ccccc1NCC(=O)Nc1ccc(Cl)c(C(F)(F)F)c1	4	32	-7
Cc1nnc(C)n1/N=C/c1cc(Br)cc(Br)c1O	-1	100*	-31
COc1ccc(/C=C/C(=O)c2oc3ccc(F)cc3c2C)cc1	11*	-41	5
CS(=O)(=O)N(Cc1ccc(C(=O)NCc2ccco2)cc1)c1ccccc1	2	-14	-27
Clc1ccc(COn2c(-c3ccc(Cl)cc3)nc3ccccc32)cc1	9.1*	-48	-19
CCCCOc1ccc(-c2cnc3ccccc3n2)cc1	3	-34	-2
CCOC(=O)c1sc2ccccc2c1OC(=O)c1ccccc1OC	10*	-26	16
Cc1ccc2nc(C)c(C(=O)N/N=C/c3ccccc3[N+](=O)[O-])cc2c1	3	-40	3
CC(C)(C)NC(=O)Cn1c(Cl)nc2ccccc21	0	·	·
CC(C)COC(=O)c1ccc2c(c1O)C(=O)c1ccccc1C2=O	8.8*	-26	-8
O=C(O)/C=C/c1cn(-c2ncc(C(F)(F)F)cc2Cl)c2ccccc12	3	-22	-16
Cc1ccc(NC(=O)CN2C(=O)N/C(=C/c3ccc(N4CCOCC4)cc3)C2=O)cc1	8.8*	-25	9
Cc1cc2cc(CNC(=S)Nc3ccc(OC(F)(F)F)cc3)ccc2n1C	4	-27	8
SMILES	RAM inhibit	Yeast growth inh	Yeast life ext
COc1ccc(NC(=O)COC(=O)c2cc(SC)ccc2Cl)c(OC)c1	6	-2	-2
COc1cc(/C=C2/SC(=S)N(c3ccccc3)C2=O)ccc1Oc1nc(N2CCOCC2)nc(N2CCOCC2)n1	9.3*	-44	-1
N=C1/C(=C/c2cccn2Cc2ccc(Cl)cc2)C(=O)N=C2SC=CN12	7	-44	2
Cc1cc(NC(=O)COC(=O)c2ccco2)no1	1	·	·
O=S(=O)(Nc1ccc(Cl)cc1)c1ccc(N2CCOCC2)c(NC(=S)NC2CC2)c1	5	·	·
O=C1ON=C(c2ccccc2)/C1=C/c1ccc(OS(=O)(=O)c2ccccc2)cc1	2	58*	11
Cc1cccc(C(=O)Nc2nc(C)c(C(=O)Nc3ccc4c(c3)CCC4)s2)c1	8.6*	-42	-16
COC(=O)c1cccc(Oc2cccc(C(F)(F)F)c2)n1	2	·	·
Cc1ccccc1OCC(=O)Nc1ccccc1N1CCC(C)CC1	0	·	·
Oc1ccc(N=C/C=C/c2ccc(Br)cc2)cc1-c1nc2ccccc2s1	1	-19	-7
O=C(N/N=C/c1ccccc1Cl)c1nc2ccc([N+](=O)[O-])cc2c(=O)[nH]1	10*	·	·
C/C(=N\NC(=O)c1cccnc1)c1cc(C)oc1C	1	3	6
COC(=O)c1ccc(-n2nnnc2SCc2nn[nH]n2)cc1	2	10	-11
COc1ccc(/C=C2/SC(=S)N(CCC(=O)O)C2=O)cc1	4	-57	-9
Cc1ccc(C(=O)C(C)N2C(=O)NC(C)(c3ccccc3)C2=O)cc1 (stereo not drawn)	6	·	·
CCOc1[nH]n(-c2ccccc2)c(=O)c1C=Nc1ccc(OC)cc1	9.0*	·	·
CCOc1ccc(C(=O)Nc2ccc3c(c2)OCCO3)cc1OC	8.5*	-61	-10
CC(C)OC(=O)CC(=O)CSc1nc2c(c(-c3cccs3)c1C#N)CCC2	10*	-29	7
O=C(CCCOc1ccc(Cl)cc1Cl)NN1CCOCC1	1	-29	0
Cn1nnnc1SCC(=O)C(C)(C)C	2	·	·
Cc1ccccc1Nc1nc(N)nc(CSc2nc3ccccc3s2)n1	2	-20	-5
Cc1noc(C)c1COC(=O)CCN1c2ccccc2Sc2ccccc21	10*	-24	3
CS(=O)(=O)N1CCN=C1SCc1ccc([N+](=O)[O-])cc1	1	·	·
CC1CC(C)CN(c2ccc(-n3cnnn3)cc2[N+](=O)[O-])C1 (stereo not drawn)	1	-52	-24
COc1ccc(C(=O)Nn2c(CCC(=O)O)ccc2-c2ccc(C)cc2)cc1OC	0	·	·
SMILES	RAM inhibit	Yeast growth inh	Yeast life ext
Clc1ccccc1CSc1cc2c(nn1)-c1ccccc1CC2	10*	-44	-16
COc1cc(C(=O)NCC(=O)N/N=C/c2ccc(OC(=O)c3ccco3)cc2)cc(OC)c1OC	2	·	·
O=C(CCn1c(=S)oc2ccccc21)N1CCCCC1	2	·	·
O=S(=O)(Cc1ccccc1)N1CCN(Cc2ccc3c(c2)OCO3)CC1	1	-42	-6
COc1ccc(NC(=O)CN2C(=O)C(C)SC(C)C2=O)c(OC)c1 (stereo not drawn)	3	-22	10
Oc1cc2c(cc1O)C1c3ccc(O)c(O)c3OCC1(O)C2 (stereo not drawn)	1	·	·
COc1cccc(OCC(=O)O/N=C(\N)c2ccc(OC)c(OC)c2)c1	5	-13	-7
COC(=O)c1sc(-c2ccccc2)cc1NC(=O)c1ccc(OC)cc1	8.7*	-28	-3
Cc1cccc(CSc2nnc(-c3cccs3)n2Cc2ccco2)c1	1	-16	-11
Cc1cccc(C)c1-n1c(SCC(=O)NCc2ccco2)nc2ccccc2c1=O	1	5	-17
O=C1COc2ccc(C(=O)c3ccccc3C(=O)NCc3ccco3)cc2N1	-1	-20	-9
Cc1csc(SCC(=O)NC(=O)NCCC(C)C)n1	0	·	·
